Compound activity as filed in PubChem.
Only some compounds are listed: those with a hit (about 2% of all), similar ones and a draw of the others.
VIM-2 inh – inhibitors of Pseudomonas aeruginosa VIM-2 metallo-beta-lactamase. purified VIM-2, nitrocefin hydrolysis, epi-absorbance fluorescence. inhibition, % at 5.6 µM. 290,000 tested, 0.89% active. AID 1527;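 active = inhibition above the mean of all tested compounds plus 3 SD, cutoff set per screening run, cut at about 7.5% in these data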;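 also: red hydrolysis product quenches plate fluorescence so inhibitors raise well fluorescence; 0% = enzyme with DMSO and 100% = DMSO without enzyme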
IMP-1 inhibitor – inhibitors of Pseudomonas aeruginosa IMP-1 metallo-beta-lactamase; purified IMP-1, nitrocefin hydrolysis, epi-absorbance fluorescence; AID 1556; inhibition, % at 5.6 µM; 290,000 tested, 0.45% active;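 active = inhibition above the mean plus 3 SD of all compounds in the same screening run, cut at about 4.5% in these data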;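 also: 0% = IMP-1 with DMSO and 100% = DMSO wells lacking enzyme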
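System: purified IMP-1 / Input: IMP-1 dispensed at 0.2 nM / Medium: 50 mM HEPES pH 7.1, 50 µM ZnSO4, 0.05% Brij 35 / Timing: 15 min enzyme–compound preincubation, then 25 min nitrocefin reaction, 25 °C / Technique: plate fluorescence quenching by hydrolysis product, ex 480/em 530 nm / Repeats: singlicate testing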
PLC-gamma1 inh – blocks human PLC-gamma1 enzyme activity. inhibition, % at 12.2 µM. AID 720700. 370,000 tested, 0.84% active. P19174. purified PLC-gamma1, fluorogenic substrate, fluorescence; in the data active = inhibition above about 9.5%
Target sequence (P19174 whole entry, looked up): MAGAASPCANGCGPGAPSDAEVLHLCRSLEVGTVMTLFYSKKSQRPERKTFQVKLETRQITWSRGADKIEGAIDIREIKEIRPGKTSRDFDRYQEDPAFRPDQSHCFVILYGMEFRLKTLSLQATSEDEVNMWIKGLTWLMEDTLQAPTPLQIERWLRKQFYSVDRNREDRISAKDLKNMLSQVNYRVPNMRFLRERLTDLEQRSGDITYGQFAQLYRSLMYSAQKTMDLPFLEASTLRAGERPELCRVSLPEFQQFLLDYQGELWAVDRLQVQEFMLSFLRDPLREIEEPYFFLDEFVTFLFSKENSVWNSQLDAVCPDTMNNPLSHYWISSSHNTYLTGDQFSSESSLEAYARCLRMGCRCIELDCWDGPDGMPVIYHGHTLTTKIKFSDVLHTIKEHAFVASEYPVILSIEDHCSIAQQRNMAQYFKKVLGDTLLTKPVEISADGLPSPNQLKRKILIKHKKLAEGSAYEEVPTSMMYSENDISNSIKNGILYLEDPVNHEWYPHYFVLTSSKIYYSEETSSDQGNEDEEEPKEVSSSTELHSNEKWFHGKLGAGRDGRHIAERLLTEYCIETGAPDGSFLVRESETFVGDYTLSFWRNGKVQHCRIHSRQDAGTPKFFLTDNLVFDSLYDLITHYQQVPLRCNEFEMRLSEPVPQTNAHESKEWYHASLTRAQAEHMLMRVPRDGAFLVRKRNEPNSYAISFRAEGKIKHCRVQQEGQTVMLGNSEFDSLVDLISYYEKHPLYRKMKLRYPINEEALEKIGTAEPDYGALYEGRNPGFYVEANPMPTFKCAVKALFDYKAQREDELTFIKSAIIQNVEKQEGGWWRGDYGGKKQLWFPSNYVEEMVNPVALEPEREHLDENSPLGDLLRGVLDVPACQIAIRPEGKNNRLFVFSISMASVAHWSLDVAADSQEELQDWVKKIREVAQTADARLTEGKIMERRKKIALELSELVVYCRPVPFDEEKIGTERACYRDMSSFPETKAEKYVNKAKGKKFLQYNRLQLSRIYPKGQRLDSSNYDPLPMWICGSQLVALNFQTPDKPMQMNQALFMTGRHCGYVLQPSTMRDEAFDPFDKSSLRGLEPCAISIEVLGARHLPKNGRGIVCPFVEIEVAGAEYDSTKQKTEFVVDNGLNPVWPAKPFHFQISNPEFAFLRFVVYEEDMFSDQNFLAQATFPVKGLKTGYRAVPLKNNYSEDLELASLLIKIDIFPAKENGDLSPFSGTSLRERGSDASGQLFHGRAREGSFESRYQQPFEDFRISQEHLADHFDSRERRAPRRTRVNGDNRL
PvdQ acylase – blocks Pseudomonas aeruginosa PvdQ acylase activity | purified PvdQ acylase, fluorescence plate reader | inhibition, % at 10 µM | 340,000 tested, 0.063% active | AID 488965; in the data active = inhibition above about 30%, passing the limit was not always enough; inconclusive = no clear call, values can overlap the other calls;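 also: 0% = vehicle neutral wells and 100% = reference inhibitor wells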
PLC-beta3 inh – blocks human PLC-beta3 enzyme activity; AID 720704; Purified PLC-beta3, fluorogenic substrate, fluorescence; 370,000 tested, 0.18% active; inhibition, % at 12.2 µM; in the data active = inhibition above about 11%;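 also: 0% = median of compound wells on plate and 100% = full blocker control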
* marks the source's active call; other numbers are inactive results.

What do the screens show for `Cc1ccc(OCCNC(=O)[C@@H](Cc2ccccc2)NC(=O)[C@H]2O[C@@H](n3ccc(=O)[nH]c3=O)[C@H](O)[C@@H]2O)cc1C`?
PLC-gamma1 inh: 3; PLC-beta3 inh: 3

What do the screens show for `O=C(OCCNc1nc(-c2ccccc2)nc2ccccc12)c1ccncc1`?
VIM-2 inh: 9.6*; IMP-1 inhibitor: -5; PLC-gamma1 inh: -4; PvdQ acylase: 5; PLC-beta3 inh: -3

How did CC(C)(C)c1ccc(C(=O)Nc2cccc3c(=O)[nH][nH]c(=O)c23)cc1 do in these assays?
VIM-2 inh: -3; IMP-1 inhibitor: 5.9*; PLC-gamma1 inh: inactive; PvdQ acylase: 3; PLC-beta3 inh: inactive

Results for COc1cc(-c2ccc3oc(-c4ccsc4)cc(=O)c3c2)cc(OC)c1OC ?
PLC-gamma1 inh: -25; PvdQ acylase: -7; PLC-beta3 inh: -43

How did COc1ccc(OC)c(CN2CCCC(C(=O)N3CCCCC3)C2)c1 (centres undefined) do in these assays?
VIM-2 inh: -1; IMP-1 inhibitor: -2; PLC-gamma1 inh: 1; PvdQ acylase: -12; PLC-beta3 inh: 5

Results for Cc1cccc(CN[C@@H]2CC[C@@]34CCCN3C(=O)CCC[C@H]4C2)c1 ?
PLC-gamma1 inh: 2; PLC-beta3 inh: 0

How did O=C(CSc1nnc(-c2ccccc2F)n1C1CCCCC1)N1CCCC1 do in these assays?
VIM-2 inh: -2; IMP-1 inhibitor: -3; PLC-gamma1 inh: 6; PvdQ acylase: -2; PLC-beta3 inh: 6

What do the screens show for `COC(=O)c1cc2c(c3c4ccccc4n(S(=O)(=O)c4ccc(OC)cc4)c13)C(=O)N(Cc1ccc(N(C)C)cc1)C2`?
PLC-gamma1 inh: -3; PLC-beta3 inh: -7

What do the screens show for `CCn1c(=O)c2cc(C(=O)N3CCN(C(=O)c4ccco4)CC3)sc2c2ccccc21`?
VIM-2 inh: 7; IMP-1 inhibitor: -1

What do the screens show for `COCCNC(=O)c1cc2c(=O)n3cccc(C)c3nc2n1C`?
PLC-gamma1 inh: -183; PvdQ acylase: -13; PLC-beta3 inh: -207

What do the screens show for `Cc1ccc2ncnc(NCCCN3CCOCC3)c2c1`?
VIM-2 inh: -2; IMP-1 inhibitor: -6; PLC-gamma1 inh: -2; PvdQ acylase: -8; PLC-beta3 inh: -1

How did CC(C)(C)OC(=O)N1CCC(N[C@@H](Cc2ccccc2)C(=O)NCCc2c[nH]c3ccccc23)(C(=O)NC2CCCCC2)CC1 do in these assays?
PLC-gamma1 inh: 8; PLC-beta3 inh: 3

How did CC(=O)Nc1ccc(NC(=O)CSc2nnc3c4ccccc4n(C)c3n2)cc1 do in these assays?
VIM-2 inh: 6; IMP-1 inhibitor: -2; PLC-gamma1 inh: 0; PvdQ acylase: -2; PLC-beta3 inh: -2

How did COc1ccc2c(c1)CCCN2C(=O)C1CCCN(S(=O)(=O)c2cccs2)C1 (centres undefined) do in these assays?
PLC-gamma1 inh: 0; PLC-beta3 inh: 1

How did COC(=O)c1cc(-c2ccc(Br)cc2)on1 do in these assays?
VIM-2 inh: -2; IMP-1 inhibitor: -3; PLC-gamma1 inh: -1; PvdQ acylase: 92*; PLC-beta3 inh: 0

How did Cc1c(C)n(Cc2ccccc2)c2ncnc(NN)c12 do in these assays?
VIM-2 inh: 2; IMP-1 inhibitor: 0; PLC-gamma1 inh: -17; PvdQ acylase: -12; PLC-beta3 inh: -26

How did Cc1ccc(NC(=O)CCc2c(C)nc3ncnn3c2C)nc1 do in these assays?
VIM-2 inh: 1; IMP-1 inhibitor: 5.2*; PLC-gamma1 inh: 0; PvdQ acylase: -12; PLC-beta3 inh: 3

How did CCCNS(=O)(=O)c1ccc(OC)c(Cl)c1Cl do in these assays?
VIM-2 inh: -3; IMP-1 inhibitor: -3; PLC-gamma1 inh: -1; PvdQ acylase: 39*; PLC-beta3 inh: 0

Results for Cn1cc(P(=S)(N2CCOCC2)N2CCOCC2)cc1P(=O)(N1CCOCC1)N1CCOCC1 ?
VIM-2 inh: -1; IMP-1 inhibitor: -3; PLC-gamma1 inh: 18*; PvdQ acylase: 10; PLC-beta3 inh: -4

How did Cc1ccnc2nc(C(=O)Nc3nc4ccccc4s3)nn12 do in these assays?
VIM-2 inh: 1; IMP-1 inhibitor: 5.0*; PLC-gamma1 inh: -7; PvdQ acylase: 10; PLC-beta3 inh: -15

How did CC(=O)c1sc(NCc2ccccc2)nc1C do in these assays?
VIM-2 inh: 0; IMP-1 inhibitor: 28*; PLC-gamma1 inh: 0; PvdQ acylase: -6; PLC-beta3 inh: 3

Results for O=C(CCN1C(=O)/C(=C/c2ccc(Cl)cc2)SC1=S)Nc1cccc(C(=O)O)c1 ?
VIM-2 inh: -1; IMP-1 inhibitor: -4; PLC-gamma1 inh: 3; PvdQ acylase: -6; PLC-beta3 inh: -3

Results for COc1ccc2c(c1)cc(C(=O)N[C@@H](CCSC)C(=O)N1CCC[C@H]1C(=O)O)n2C ?
VIM-2 inh: 12*; IMP-1 inhibitor: -3; PLC-gamma1 inh: -193; PvdQ acylase: -11; PLC-beta3 inh: -245

Results for COc1ccc(Nc2nc(-c3ccncc3)nc3ccccc23)cc1 ?
VIM-2 inh: 11*; IMP-1 inhibitor: -2; PLC-gamma1 inh: -11; PvdQ acylase: -11; PLC-beta3 inh: -21

What do the screens show for `c1nc(NCC2CCOC2)c2cc(-c3ccc4c(c3)OCO4)ccc2n1` (centres undefined)?
PLC-gamma1 inh: -127; PLC-beta3 inh: -192

What do the screens show for `COC(=O)C1CN(Cc2cn(Cc3ccc(F)cc3)nn2)CCS(=O)(=O)N1Cc1ccc(OC)cc1` (centres undefined)?
PLC-gamma1 inh: 1; PLC-beta3 inh: 3

Results for COC(=O)c1c(NC(=O)C(=O)N2CCOCC2)sc2c1CCC2 ?
VIM-2 inh: 11*; IMP-1 inhibitor: 1; PLC-gamma1 inh: -3; PvdQ acylase: 3; PLC-beta3 inh: -17

How did O=C(CCCn1c(=O)c2cccn2c2cccnc21)NCc1cccc(Br)c1 do in these assays?
VIM-2 inh: 4; IMP-1 inhibitor: 7.2*; PLC-gamma1 inh: 1; PvdQ acylase: -1; PLC-beta3 inh: -4

Results for O=C(Nc1ccc(F)cc1)OCc1cn(Cc2ccc(F)cc2F)nn1 ?
PLC-gamma1 inh: 0; PLC-beta3 inh: 0

How did CC(=Nc1ccc(Cl)cc1N)c1c(O)cc(C)oc1=O do in these assays?
PLC-gamma1 inh: -18; PLC-beta3 inh: -22

What do the screens show for `CCOC(=O)c1c(CC(C)C)csc1/N=C/C1C(=O)CC(C)(C)CC1=O`?
VIM-2 inh: -2; IMP-1 inhibitor: 9.1*; PLC-gamma1 inh: -22; PvdQ acylase: -4; PLC-beta3 inh: -23

What do the screens show for `CN1C(=O)c2cccc3c(N(C)C)ccc(c23)C1=O`?
VIM-2 inh: 9.8*; IMP-1 inhibitor: 1; PLC-gamma1 inh: -73; PvdQ acylase: 3; PLC-beta3 inh: -91

Results for C[C@@H](OC(=O)N1CCCCC1)[C@H]1O[C@]2(C)CCCC[C@H]1O2 ?
PLC-gamma1 inh: 11*; PvdQ acylase: -1; PLC-beta3 inh: 7

Results for COc1cccc(C(=O)N2CCN(Cc3ccccc3Br)CC2)c1 ?
VIM-2 inh: 1; IMP-1 inhibitor: 7.4*; PLC-gamma1 inh: 4; PvdQ acylase: 3; PLC-beta3 inh: -2
